# Screening data: PubChem, several laboratories
# IMP-1 inh = blocks Pseudomonas aeruginosa IMP-1 metallo-beta-lactamase. purified IMP-1, nitrocefin hydrolysis, epi-absorbance fluorescence. inhibition, % at 5.6 µM. hit rate 0.45% among 290,000. AID 1556;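 active = inhibition above the mean plus 3 SD of all compounds in the same screening run, cut at about 4.5% in these data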;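 note: 0% = IMP-1 with DMSO and 100% = DMSO wells lacking enzyme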
#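 Material – recombinant IMP-1 enzyme, purified · Amount – IMP-1 0.2 nM before substrate addition · Medium – HEPES buffer pH 7.1 with ZnSO4 and Brij 35 · Timing – 25 °C, 15 min preincubation, 25 min reaction · Measured by – plate fluorescence quenching by hydrolysis product, ex 480/em 530 nm · Read-out – percent enzyme inhibition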
# PHOSPHO1 inh = blocks human PHOSPHO1 phosphatase activity | Q8TCT1 | recombinant PHOSPHO1, absorbance phosphatase assay | inhibition, % at 13.3 µM | hit rate 1.1% among 290,000; in the data active = inhibition above about 60%
# Target sequence (Q8TCT1 whole entry, looked up): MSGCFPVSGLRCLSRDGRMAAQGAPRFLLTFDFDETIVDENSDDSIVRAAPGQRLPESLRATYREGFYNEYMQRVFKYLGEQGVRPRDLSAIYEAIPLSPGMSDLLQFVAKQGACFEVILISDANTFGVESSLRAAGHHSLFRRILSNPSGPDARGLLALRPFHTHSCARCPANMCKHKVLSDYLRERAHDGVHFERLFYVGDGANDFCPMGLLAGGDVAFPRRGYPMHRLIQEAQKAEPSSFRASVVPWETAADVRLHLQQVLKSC
# NS3 helicase inh = HCV NS3 helicase inhibition; inhibition, % at 10.9 µM; NS3 helicase DNA unwinding, Cy5 molecular beacon fluorescence; hit rate 0.56% among 290,000;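 active = inhibition above the mean of all tested compounds plus 3 SD, set per campaign, cut at about 35% in these data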;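 note: 0% = DMSO wells and 100% = thioflavine S control wells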
#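 Control set: DMSO versus 110 µM thioflavine S; Material: NS3 helicase fragment of HCV; Measured by: Cy5 fluorescence at 0 and 60 min, beacon hairpin quenching; Read-out basis: percent inhibition from t60/t0 fluorescence ratio; Times: reaction time 60 min, 25 °C; Repeats: single replicate; Compound dosing: single dose, 10.9 µM nominal final, DMSO 0.8% final.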
# VIM-2 inhibitor = inhibitors of Pseudomonas aeruginosa VIM-2 metallo-beta-lactamase; inhibition, % at 5.6 µM; hit rate 0.89% among 290,000; AID 1527; purified VIM-2, nitrocefin hydrolysis, epi-absorbance fluorescence;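 active = inhibition above the mean of all tested compounds plus 3 SD, cutoff set per screening run, cut at about 7.5% in these data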;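 note: red hydrolysis product quenches plate fluorescence so inhibitors raise well fluorescence; 0% = enzyme with DMSO and 100% = DMSO without enzyme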
# HCV core dimer = HCV core protein dimerization inhibition | TR-FRET GST/Flag-core106 dimerization, 1536-well | inhibition, % at 5 µM | hit rate 0.33% among 300,000 | AID 1899;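 active = inhibition above the mean of all tested compounds plus 3 SD, set per screening campaign, cut at about 45% in these data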
#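 Material: GST/Flag-tagged HCV core106 proteins. Incubation: 4 h, 22.5 °C incubation. Read-out basis: inhibition (%) from 671 over 617 nm ratio. Measured by: TR-FRET, excitation 340 nm, emission 617 and 671 nm.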
# SUMO HTRF inh = SUMOylation inhibition. hit rate 0.36% among 290,000. AID 2006. P63279. inhibition, % at 35 µM. HTRF SUMOylation assay, SAE1/SAE2 + UBC9, in vitro; in the data active = inhibition above about 50%, passing the limit was not always enough
# Target sequence (P63279 whole entry, looked up): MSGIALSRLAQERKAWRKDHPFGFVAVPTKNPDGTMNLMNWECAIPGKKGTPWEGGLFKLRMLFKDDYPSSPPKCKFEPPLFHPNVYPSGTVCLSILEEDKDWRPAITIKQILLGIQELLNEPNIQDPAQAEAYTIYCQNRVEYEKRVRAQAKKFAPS
# NS3 helicase cf = HCV NS3 helicase inhibition, confirmation assay. hit rate 31% among 1,600. inhibition, % at 10.9 µM. NS3 helicase DNA unwinding, Cy5 molecular beacon fluorescence. shares compounds with NS3 helicase inh;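 active = inhibition above the mean of all tested compounds plus 3 SD, cutoff set per campaign, cut at about 36% in these data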
# DNA FID counter = displaces DNA intercalator in HCV helicase counter-screen; shares compounds with NS3 helicase inh; DNA fluorescent intercalator displacement, fluorescence; inhibition, % at 7.9 µM; hit rate 4% among 1,600; AID 1945; in the data active = inhibition above about 37%;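 note: 0% = vehicle and 100% = reference compound; higher means more displacement of ethidium bromide from the DNA hairpin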
# FID counter DR = counter-screen for HCV NS3 helicase inhibitors: DNA intercalator displacement dose response; shares compounds with NS3 helicase inh; fluorescent intercalator displacement from DNA, fluorescence; IC50, µM; 120 tested, under 10 active; AID 2172; call rule not given here
# The depositor's hits bear a star; i = inactive; u = inconclusive; x = not tested or not shown. In the library only some 3.1% were active in any assay of this set; here they are far more common.
SMILES,IMP-1 inh,PHOSPHO1 inh,NS3 helicase inh,VIM-2 inhibitor,HCV core dimer,SUMO HTRF inh,NS3 helicase cf,DNA FID counter,others
CC1(C)Cc2c(C#N)c(NCCc3ccccc3)nc(-c3ccco3)c2CO1,-2,12,40*,-2,34,26,63*,-19,FID counter DR=>79
Cc1cccc(SC2CCN(C(=O)C3CCC(=O)N(C4CC4)C3)CC2)c1 (stereo unspecified),-2,24,0,-3,-3,-2,x,x,
Cc1cc2oc(=O)cc(-c3cc4ccccc4o3)c2cc1O,6.0*,13,39*,1,23,x,-4,6,
O=S(=O)(c1cccs1)N1CN(Cc2ccc(F)cc2)c2nc3ccccc3nc21,-1,16,50*,1,14,22,-20,-2,
O=C(OCCNc1nc(-c2ccccc2)nc2ccccc12)c1cccnc1,-5,-7,-14,-1,4,0,x,x,
Cc1ccc(CSC2=Nc3ccccc3C3=NC(CCC(=O)NCc4ccco4)C(=O)N23)cc1 (stereo unspecified),-2,24,47*,0,32,21,-14,-38,
CCOC(=O)c1sc(N2C(=O)C(O)=C(C(=O)c3ccco3)C2c2ccc([N+](=O)[O-])cc2)nc1C (stereo unspecified),-3,20,37*,-2,-3,-6,106*,28,
Cn1c(SCC(=O)c2ccc(-c3ccccc3)cc2)nnc1-c1ccco1,-1,-3,68*,-3,-16,2,5,-27,
O=C(O)CCn1c(SCCOc2ccccc2)nc2ccccc21,-3,29,41*,0,-19,8,-17,-2,
Cn1nc(C(=O)OCC(=O)Nc2cccc(S(=O)(=O)N3CCCC3)c2)c2ccccc2c1=O,-2,28,-6,-1,2,10,x,x,
c1ccc2c(c1)oc1c(NCCN3CCOCC3)ncnc12,-4,48,2,2,-4,11,x,x,
Cc1cccc(N2C(=O)C(O)=C(C(=O)c3cccs3)C2c2cccc(Oc3ccccc3)c2)n1 (stereo unspecified),-1,28,80*,0,32,16,114*,18,FID counter DR=>79
Cc1cc(C(F)(F)F)n(-c2nc(C(=O)O)cs2)n1,-5,-4,-1,-6,-2,-4,x,x,
CC(C)CC(=O)Nc1nnc(S(=O)(=O)N(C)Cc2ccco2)s1,0,24,55*,-1,-7,x,-3,10,
O=C(c1ccc2nc(-c3ccco3)c(-c3ccco3)nc2c1)N1CCN(c2ncccn2)CC1,1,-17,53*,-2,62*,u,84*,19,FID counter DR=>79
COc1ccc(Nc2nccc(-c3ccc(C#N)cc3)n2)cc1,-3,26,37*,-2,-8,13,-6,-7,
O=C(COC(=O)c1c2c(nc3ccccc13)/C(=C/c1ccco1)CC2)NC1CCCC1,0,15,36*,-2,x,71*,96*,15,FID counter DR=>79
CCc1nnc(NS(=O)(=O)c2ccc(NC(=S)NC(=O)c3ccccc3)cc2)s1,0,-4,45*,-2,1,4,66*,-3,
Cc1cccc(NC(=O)N2CCCC(CNC(=O)c3ccccc3Cl)C2)c1C (stereo unspecified),-1,7,-4,-2,9,4,x,x,
COc1ccc(OCCSc2nc3ccccc3n2CCC(=O)O)cc1,-3,20,2,-1,-2,18,x,x,
COc1cc2cc(C(c3nnnn3Cc3ccc(F)cc3)N3CCCCCC3)c(=O)[nH]c2cc1OC (stereo unspecified),-5,-12,-22,0,1,2,x,x,
Cc1ccc(NC(N)=S)cc1,-1,3,36*,1,0,11,2,3,
COc1ccc(CNC(=O)COC(=O)CC2CCCC2)cc1,-4,9,1,-2,-2,-10,x,x,
Cn1c(C(=O)NC2CCCCC2)cc2c(=O)n(C)c3ccccc3c21,-5,-3,15,1,-60,18,x,x,
CCOC(=O)C1(CCOc2ccccc2)CCN(Cc2ccc(O)cc2)CC1,0,14,-50,-1,-7,-8,x,x,
SMILES,IMP-1 inh,PHOSPHO1 inh,NS3 helicase inh,VIM-2 inhibitor,HCV core dimer,SUMO HTRF inh,NS3 helicase cf,DNA FID counter,others
Cn1c(SCC(=O)Nc2ccc3c(c2)n(C)c(=O)n3C)nnc1-c1ccncc1,-5,37,4,-2,-14,-6,x,x,
Cn1cccc1Cc1nnc(SCC(=O)Nc2nc3ccccc3s2)n1CCc1ccccc1,-7,30,52*,-5,-6,22,5,-21,
COc1ccc(N2CCN(C(=O)CN(c3ccccc3)S(=O)(=O)c3ccc(OC)cc3)CC2)cc1,-4,-7,40*,-2,8,-9,-15,-26,
COc1ccccc1N=Nc1ccc(O)c2ncccc12,-6,-12,41*,-2,-30,-27,-19,3,
CN1c2ccccc2C(C)(C)C12CC(c1cccc(S(=O)(=O)N3CCCC3)c1)=NO2 (stereo unspecified),-2,2,-5,-1,16,6,x,x,
CC1CN(C(=O)C2CCCCC2)C(C)CN1C(=O)C1CCCCC1 (stereo unspecified),-3,-2,3,1,5,0,x,x,
CCOC(=O)c1ccc2c(c1)nc(-c1ccccn1)n2CC,1,6,36*,-1,-6,16,1,-17,
CCc1ccccc1OCC(=O)NC1CCCC1,-3,-10,49*,-1,x,11,-1,-7,
Cc1nn(Cc2ccccc2)c(Cl)c1/C=C/C(=O)OCC(=O)N(C)C1CCS(=O)(=O)C1 (stereo unspecified),-1,-1,46*,0,0,3,-12,-20,
O=C(NC1CCCCC1)c1ccc2snnc2c1,-2,24,0,0,-5,0,x,x,
N#C/C(=C\c1ccc(OCc2ccc(C(=O)O)cc2)cc1)C(=O)NCc1ccccc1,-2,14,39*,-1,23,15,70*,-27,FID counter DR=>79
Cc1ccc(S(=O)(=O)NCc2ccccc2)cc1C(=O)N(C)Cc1ccccc1F,0,37,-8,-1,0,12,x,x,
CCCCn1c(N)c(N(CCC(C)C)C(=O)CCCc2nc3ccccc3s2)c(=O)[nH]c1=O,1,52,38*,2,-9,-14,3,-35,
C(=N\Nc1nc(-c2ccccc2)cs1)/c1ccco1,-1,6,34,-1,-8,24,x,x,
CC(=O)Nc1ccccc1OCC(=O)NCC(F)(F)F,-1,20,6,0,-2,14,x,x,
O=C(NCCO)Nc1ccc2nc(-c3ccco3)c(-c3ccco3)nc2c1,6.4*,2,57*,4,76*,98*,67*,38*,
O=C1/C(=C\c2ccco2)SC(=S)N1C1CCCCC1,-1,8,39*,-2,12,23,51*,18,
